In ChEMBL document CHEMBL3792310, “Amine-free melanin-concentrating hormone receptor 1 antagonists: Novel non-basic 1-(2H-indazole-5-yl)pyridin-2(1H)-one derivatives and mitigation of mutagenicity in Ames test” (Bioorg Med Chem, 2016):
pIC50: −log10 of the molar value. Calls of active or inactive are those of the source. The rule behind the calls is not given here.

How the values were obtained:
[1] = molecular target: T1, Melanin-concentrating hormone receptor 1 (Homo sapiens, UniProt Q99705); test: Displacement of [125I]-MCH(4 to 19) from human MCHR1 expressed in CHO cell membranes after 1 hr liquid scintillation counting
[2] = molecular target: Melanin-concentrating hormone receptor 1 (Rattus norvegicus, UniProt P97639); test: Displacement of [125I]-MCH(4 to 19) from rat MCHR1 expressed in CHO cell membranes after 1 hr by liquid scintillation counting
Mus musculus [3] = species on record: Mus musculus; test: Toxicity in MCHR deficient mouse assessed as effect on food intake; format: organism-based; conditions: in vivo
Rattus norvegicus [4] = test: Anorectic effect in DIO-F344/Jcl rat at 3 mg/kg, po administered for 2 days started 2 hrs prior to onset of dark period measured during compound dosing; format: functional
Summary of the method: (§1)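 Male DIO-F344/Jcl rats, 44 weeks old, on high-fat diet from 5 weeks of age. Singly housed on powder high-fat diet and habituated to oral dosing with tap water, then grouped by day-0 food intake and body weight. Oral dosing at 2 mL/kg in 0.5% methylcellulose 2 h before dark onset for 2 days, n = 6. Two-day food intake is expressed as inhibition rate versus vehicle.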

Cytochrome P450 2C9 = Cytochrome P450 2C9 (Homo sapiens, UniProt P11712); test: Reversal inhibition of CYP2C9 (unknown origin) at 10 uM; format: ADME
[5] = Cmax in Sprague-Dawley rat at 1 mg/kg, po administered through cassette dosing by LC/MS/MS analysis; format: ADME, organism-based; design: dose 1 mg/kg, route oral; conditions: in vivo
Summary of the method: (§2)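 Male SD rats, eight weeks old, fed; cassette dosing iv at 0.1 mg/kg or po at 1 mg/kg as a suspension in 0.5% methylcellulose, n = 3. Plasma taken from blood, deproteinized with acetonitrile, centrifuged, and the supernatant measured by LC/MS/MS. AUC covers 0–8 h.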

Rattus norvegicus [6] = test: Antiobesity activity in DIO-F344/Jcl rat assessed as reduction in body weight at 5 mg/kg, po dosed for 2 weeks and measured every 2 or 3 days relative to vehicle control; format: functional; design: scale not given: the % may be the effect or the level left
Summary of the method: (§3)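 DIO-F344 rats, 48 weeks old, habituated and grouped as for the acute study. Dosed orally once daily for 2 weeks at 2 mL/kg in 0.5% methylcellulose, 1–3 h before dark onset, after body weight measurement; n = 6. Sibutramine positive control. Food intake read every 2 or 3 days. Body weight change is taken as percent of initial weight; mean and SD reported.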

[7] = AUC(0 to 8 hrs) in Sprague-Dawley rat at 1 mg/kg, po administered through cassette dosing by LC/MS/MS analysis; format: ADME, organism-based; design: dose 1 mg/kg, route oral; conditions: in vivo; summary of the method: as §2
Rattus norvegicus [8] = test: Trough plasma concentration in DIO-F344/Jcl rat at 10 mg/kg, po; format: ADME, organism-based; conditions: in vivo, read-out: Cmin
[9] = Total plasma clearance in Sprague-Dawley rat at 0.1 mg/kg, iv administered through cassette dosing by LC/MS/MS analysis; format: ADME, organism-based; summary of the method: as §2
Rattus norvegicus [10] = test: Anorectic effect in DIO-F344/Jcl rat assessed as reduction in cumulative food intake at 10 mg/kg, po administered once daily for 2 weeks measured during compound dosing; design: scale not given: the % may be the effect or the level left
Cytochrome P450 1A2 = molecular target: T2, Cytochrome P450 1A2 (Homo sapiens, UniProt P05177); test: Reversal inhibition of CYP1A2 (unknown origin) at 10 uM; format: ADME
T2 sequence (P05177 whole entry): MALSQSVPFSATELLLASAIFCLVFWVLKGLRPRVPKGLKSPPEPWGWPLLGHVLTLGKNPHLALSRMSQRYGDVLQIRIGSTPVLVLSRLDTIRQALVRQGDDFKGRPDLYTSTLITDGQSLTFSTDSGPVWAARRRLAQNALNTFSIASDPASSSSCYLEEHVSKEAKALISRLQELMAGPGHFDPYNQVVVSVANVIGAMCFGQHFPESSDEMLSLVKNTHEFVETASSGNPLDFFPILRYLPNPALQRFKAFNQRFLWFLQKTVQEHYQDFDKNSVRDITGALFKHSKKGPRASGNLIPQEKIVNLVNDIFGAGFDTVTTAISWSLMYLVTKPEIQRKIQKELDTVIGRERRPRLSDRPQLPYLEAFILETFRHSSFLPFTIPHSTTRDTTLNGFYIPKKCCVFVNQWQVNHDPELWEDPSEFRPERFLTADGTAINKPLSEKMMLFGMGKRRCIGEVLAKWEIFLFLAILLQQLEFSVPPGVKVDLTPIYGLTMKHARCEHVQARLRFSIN

[11] = molecular target: T1, Melanin-concentrating hormone receptor 1; test: Antagonist activity at human MCHR1 expressed in CHO cells assessed as inhibition of MCH-stimulated Ca2+ mobilization measured every 2 secs by fluorometric analysis; format: functional, cell-based
Summary of the method: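 Human MCHR1 stably transfected into CHO dhfr− cells; clone no.4 used. Cells seeded at 20000/well, cultured about 24 h at 37 °C in 5% CO2, loaded with Fluo4 dye for 30 min. Compound in 10 mM HEPES pH 7.4 buffer with 0.1% BSA added first, then MCH(4–19) at 2 nM final. Fluorescence read at 2 s intervals; inhibition % taken against ligand-only and DMSO-only wells.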

[12] = Tmax in Sprague-Dawley rat at 1 mg/kg, po administered through cassette dosing by LC/MS/MS analysis; format: ADME, organism-based; conditions: in vivo; summary of the method: as §2
Cytochrome P450 2D6 = Cytochrome P450 2D6 (Homo sapiens, UniProt P10635); test: Reversal inhibition of CYP2D6 (unknown origin) at 10 uM; format: ADME
[13] = Volume of distribution at steady state in Sprague-Dawley rat at 0.1 mg/kg, iv administered through cassette dosing by LC/MS/MS analysis; format: ADME, organism-based; conditions: in vivo, read-out: Vdss; summary of the method: as §2
[14] = Ratio of drug level in brain to plasma in po dosed DIO-F344/Jcl rat; format: ADME, organism-based; conditions: read-out: BPR
[15] = Fraction unbound in DIO-F344/Jcl rat plasma at 10 mg/kg, po; format: ADME, organism-based
Salmonella typhimurium [16] = test: Mutagenicity in Salmonella typhimurium TA1537 assessed as increase in number of revertant colony up to 5000 ug/plate by Ames test in absence of S9 fraction; format: toxicity, organism-based; conditions: salmonella enterica subsp. enterica serovar typhimurium
Summary of the method: (§4)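 Ames test in Salmonella typhimurium TA1537, with and without S9 metabolic activation. A positive call is a more than two-fold increase in revertant colonies over vehicle control.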

[17] = Oral bioavailability in Sprague-Dawley rat plasma at 1 mg/kg administered through cassette dosing by LC/MS/MS analysis; format: ADME, organism-based; summary of the method: as §2
Cytochrome P450 2C8 = molecular target: T3, Cytochrome P450 2C8 (Homo sapiens, UniProt P10632); test: Reversal inhibition of CYP2C8 (unknown origin) at 10 uM; format: ADME
T3 sequence (P10632 whole entry): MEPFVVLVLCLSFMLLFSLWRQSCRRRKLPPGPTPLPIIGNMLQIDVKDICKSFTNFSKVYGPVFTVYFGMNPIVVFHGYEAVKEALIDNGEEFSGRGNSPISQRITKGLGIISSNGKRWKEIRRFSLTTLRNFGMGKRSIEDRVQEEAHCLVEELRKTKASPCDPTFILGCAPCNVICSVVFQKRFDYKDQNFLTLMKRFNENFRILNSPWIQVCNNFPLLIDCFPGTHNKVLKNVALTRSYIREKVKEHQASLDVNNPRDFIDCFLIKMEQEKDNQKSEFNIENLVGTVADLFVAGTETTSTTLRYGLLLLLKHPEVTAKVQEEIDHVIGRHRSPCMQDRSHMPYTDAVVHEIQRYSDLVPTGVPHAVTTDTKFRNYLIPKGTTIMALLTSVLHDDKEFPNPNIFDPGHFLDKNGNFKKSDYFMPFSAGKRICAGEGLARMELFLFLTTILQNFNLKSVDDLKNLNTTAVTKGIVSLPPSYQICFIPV

Rattus norvegicus [18] = test: Antiobesity activity in DIO-F344/Jcl rat assessed as reduction in body weight at 10 mg/kg, po dosed for 2 weeks and measured every 2 or 3 days relative to vehicle control; format: functional; design: scale not given: the % may be the effect or the level left; summary of the method: as §3
Cytochrome P450 3A4 = Cytochrome P450 3A4 (Homo sapiens, UniProt P08684); test: Reversal inhibition of CYP3A4 (unknown origin) at 10 uM; format: ADME
Rattus norvegicus [19] = test: Antiobesity activity in DIO-F344/Jcl rat assessed as reduction in body weight at 3 mg/kg, po dosed for 2 weeks and measured every 2 or 3 days relative to vehicle control; format: functional, organism-based; summary of the method: as §3
Rattus norvegicus [20] = test: Anorectic effect in DIO-F344/Jcl rat at 10 mg/kg, po administered for 2 days started 2 hrs prior to onset of dark period measured during compound dosing; format: functional; summary of the method: as §1
Plasma = test: Unbound plasma concentration in DIO-F344/Jcl rat at 10 mg/kg, po; format: ADME, organism-based; conditions: in vivo
Rattus norvegicus [21] = test: Anorectic effect in DIO-F344/Jcl rat assessed as reduction in cumulative food intake at 5 mg/kg, po administered once daily for 2 weeks measured during compound dosing; design: scale not given: the % may be the effect or the level left
Mus musculus [22] = species on record: Mus musculus; test: Anorectic effect in wild type mouse assessed as reduction in food intake; format: functional, organism-based
Salmonella typhimurium [23] = test: Mutagenicity in Salmonella typhimurium TA1537 assessed as increase in number of revertant colony at 313 ug/plate by Ames test in absence of S9 fraction; format: toxicity, organism-based; conditions: salmonella enterica subsp. enterica serovar typhimurium
Salmonella typhimurium [24] = test: Mutagenicity in Salmonella typhimurium TA1537 at 250 ug by Ames test in presence of S9 fraction; format: toxicity, organism-based, Salmonella enterica subsp. enterica serovar Typhimurium; summary of the method: as §4
Salmonella typhimurium [25] = test: Mutagenicity in Salmonella typhimurium TA1537 assessed as increase in number of revertant colony at 250 ug/plate by Ames test in absence of S9 fraction; format: toxicity, organism-based; conditions: salmonella enterica subsp. enterica serovar typhimurium; summary of the method: as §4

Sequence of Melanin-concentrating hormone receptor 1 (Rattus norvegicus, UniProt P97639) (P97639 whole entry): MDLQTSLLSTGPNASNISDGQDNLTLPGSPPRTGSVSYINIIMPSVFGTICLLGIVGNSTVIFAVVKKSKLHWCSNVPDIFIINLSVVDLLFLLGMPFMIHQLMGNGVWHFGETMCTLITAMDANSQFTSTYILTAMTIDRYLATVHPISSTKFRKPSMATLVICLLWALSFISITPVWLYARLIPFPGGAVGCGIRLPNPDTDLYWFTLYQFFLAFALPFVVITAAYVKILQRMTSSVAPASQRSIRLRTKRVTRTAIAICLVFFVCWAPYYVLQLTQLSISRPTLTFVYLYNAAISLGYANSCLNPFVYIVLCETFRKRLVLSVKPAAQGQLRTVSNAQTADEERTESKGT
T1 sequence (Q99705 whole entry): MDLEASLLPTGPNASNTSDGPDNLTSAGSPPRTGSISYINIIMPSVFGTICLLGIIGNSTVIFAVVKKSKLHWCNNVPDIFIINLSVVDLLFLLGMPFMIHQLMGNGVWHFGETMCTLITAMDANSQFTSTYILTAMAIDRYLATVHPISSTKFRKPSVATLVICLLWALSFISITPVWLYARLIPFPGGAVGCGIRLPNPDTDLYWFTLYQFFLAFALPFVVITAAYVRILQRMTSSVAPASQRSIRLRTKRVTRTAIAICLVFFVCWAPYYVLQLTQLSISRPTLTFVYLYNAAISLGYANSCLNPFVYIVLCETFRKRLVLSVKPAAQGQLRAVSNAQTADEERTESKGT
Sequence of Cytochrome P450 3A4 (P08684 whole entry): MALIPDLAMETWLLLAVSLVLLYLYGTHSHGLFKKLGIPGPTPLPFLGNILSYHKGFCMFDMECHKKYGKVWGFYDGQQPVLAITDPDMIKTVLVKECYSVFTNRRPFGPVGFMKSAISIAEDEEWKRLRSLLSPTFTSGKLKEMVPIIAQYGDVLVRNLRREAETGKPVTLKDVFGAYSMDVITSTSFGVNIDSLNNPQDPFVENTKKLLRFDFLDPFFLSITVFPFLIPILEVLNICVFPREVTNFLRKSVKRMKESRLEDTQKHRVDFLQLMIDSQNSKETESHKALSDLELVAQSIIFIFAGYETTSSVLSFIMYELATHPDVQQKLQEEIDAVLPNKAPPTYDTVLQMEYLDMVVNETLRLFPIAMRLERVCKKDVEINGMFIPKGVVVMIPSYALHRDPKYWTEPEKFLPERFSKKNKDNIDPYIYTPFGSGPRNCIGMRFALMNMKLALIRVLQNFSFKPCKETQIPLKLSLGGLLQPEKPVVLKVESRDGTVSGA
Sequence of Cytochrome P450 2D6 (P10635 whole entry): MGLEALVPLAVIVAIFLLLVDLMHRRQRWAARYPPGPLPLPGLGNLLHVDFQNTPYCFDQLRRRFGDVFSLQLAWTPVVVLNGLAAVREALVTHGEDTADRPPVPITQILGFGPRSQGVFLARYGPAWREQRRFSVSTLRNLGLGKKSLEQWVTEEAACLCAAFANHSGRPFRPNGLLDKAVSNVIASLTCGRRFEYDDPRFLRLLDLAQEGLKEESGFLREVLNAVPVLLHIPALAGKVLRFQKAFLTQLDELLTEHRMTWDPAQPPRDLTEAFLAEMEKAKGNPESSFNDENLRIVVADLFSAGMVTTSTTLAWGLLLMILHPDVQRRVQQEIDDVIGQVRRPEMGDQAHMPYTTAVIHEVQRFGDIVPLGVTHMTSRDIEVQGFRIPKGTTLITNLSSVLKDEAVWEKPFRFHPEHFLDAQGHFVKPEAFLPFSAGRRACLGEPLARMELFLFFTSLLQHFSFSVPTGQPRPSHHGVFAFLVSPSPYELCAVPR
Sequence of Cytochrome P450 2C9 (P11712 whole entry): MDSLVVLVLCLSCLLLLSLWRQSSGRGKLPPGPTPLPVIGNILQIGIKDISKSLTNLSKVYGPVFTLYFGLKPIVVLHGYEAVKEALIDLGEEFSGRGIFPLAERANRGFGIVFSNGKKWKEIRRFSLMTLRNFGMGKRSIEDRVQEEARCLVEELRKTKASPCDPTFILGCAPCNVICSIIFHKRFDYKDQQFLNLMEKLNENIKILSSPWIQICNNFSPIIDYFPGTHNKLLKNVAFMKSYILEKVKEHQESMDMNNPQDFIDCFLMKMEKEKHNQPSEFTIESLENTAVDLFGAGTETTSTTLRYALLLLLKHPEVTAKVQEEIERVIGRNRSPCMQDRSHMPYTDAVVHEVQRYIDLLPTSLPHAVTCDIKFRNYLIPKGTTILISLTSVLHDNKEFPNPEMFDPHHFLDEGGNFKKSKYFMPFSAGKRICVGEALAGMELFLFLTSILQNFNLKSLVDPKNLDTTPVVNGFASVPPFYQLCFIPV

Cn1c(C2CC2)cc2ccc(-n3ccc(OCc4ccc(Cl)cc4)cc3=O)cc21
pIC50 [1]: 6.82

Cc1c2cc(-n3ccc(OCc4cc(C(F)(F)F)cs4)cc3=O)ccc2nn1C
pIC50 [1]: 7.13
pIC50 [2]: 7.42

CCCn1nc2ccc(-n3ccc(OCc4ccc(Cl)cc4)cc3=O)cc2c1C
pIC50 [1]: 6.68
pIC50 [2]: 6.89

Cc1nn(C)c2ccc(-n3ccc(OCc4ccc(Cl)cc4)cc3=O)cc12
pIC50 [1]: 7.00

Cc1c2cc(-n3ccc(OCc4csc(C(F)(F)F)c4)cc3=O)ccc2nn1C1CC1
Activity (Mus musculus [3]): Non-toxic
Activity (Rattus norvegicus [4]): 21.5%
inhibition (INH) (Cytochrome P450 2C9): Not Active
Cmax [5]: 426 ng/mL
Activity (Rattus norvegicus [6]): 3.9%
AUC(0-t) at 6 h [7]: 2880 ng·h/mL
concentration (Rattus norvegicus [8]): 3.36 µM
clearance [9]: 4.93 mL/min/kg
Activity (Rattus norvegicus [10]): 23.2%
inhibition (INH) (Cytochrome P450 1A2): Not Active
pIC50 [11]: 7.10
Tmax [12]: 2.7 h
pIC50 [1]: 7.42
inhibition (INH) (Cytochrome P450 2D6): Not Active
Vd [13]: 0.949 L/kg
Kp [14]: 0.66
fraction unbound [15]: 0.022
Activity (Salmonella typhimurium [16]): Non-toxic
bioavailability [17]: 78%
inhibition (INH) (Cytochrome P450 2C8): Not Active
Activity (Rattus norvegicus [18]): 7.6%
inhibition (INH) (Cytochrome P450 3A4): Not Active
Activity (Rattus norvegicus [19]): Active
Activity (Rattus norvegicus [20]): 30.6%
Cp(f) (Plasma): 0.0739 µM
pIC50 [2]: 7.59
Activity (Rattus norvegicus [21]): 12.2%
Activity (Mus musculus [22]): Dose-dependent effect

CCn1nc2ccc(-n3ccc(OCc4ccc(Cl)cc4)cc3=O)cc2c1C
pIC50 [1]: 6.85
pIC50 [2]: 7.19

Cc1c2cc(-n3ccc(OCc4ccc(F)cc4)cc3=O)ccc2nn1C1CC1
pIC50 [1]: 7.37
Activity (Salmonella typhimurium [16]): Non-toxic
pIC50 [2]: 7.46

Cc1c2cc(-n3ccc(OCc4csc(C(F)(F)F)n4)cc3=O)ccc2nn1C
pIC50 [1]: 6.64
pIC50 [2]: 6.89

Cc1c2cc(-n3ccc(OCc4csc(C(F)(F)F)c4)cc3=O)ccc2nn1C
pIC50 [1]: 7.05
fold change (FC) (Salmonella typhimurium [23]): 2
pIC50 [2]: 7.15

Cc1c(C2CC2)nn2ccc(-n3ccc(OCc4ccc(Cl)cc4)cc3=O)cc12
pIC50 [1]: 7.16

Cc1c2cc(-n3ccc(OCc4ccc(Cl)cc4)cc3=O)ccc2nn1C1CC1
Cmax [5]: 291 ng/mL
AUC(0-t) at 6 h [7]: 1810 ng·h/mL
clearance [9]: 3.45 mL/min/kg
pIC50 [11]: 7.48
Tmax [12]: 4 h
pIC50 [1]: 7.51
Vd [13]: 0.676 L/kg
Activity (Salmonella typhimurium [16]): Non-toxic
bioavailability [17]: 37%
pIC50 [2]: 7.64

Cc1c2cc(-n3ccc(OCc4ccc(Cl)cc4)cc3=O)ccc2nn1C
Activity (Salmonella typhimurium [24]): Non-toxic
fold change (FC) (Salmonella typhimurium [25]): 2
pIC50 [1]: 7.46
pIC50 [2]: 7.44

Cc1c2cc(-n3ccc(OCc4ccc(F)cc4)cc3=O)ccc2nn1C
pIC50 [1]: 6.96
Activity (Salmonella typhimurium [16]): Non-toxic
pIC50 [2]: 7.12

Cc1c2cc(-n3ccc(OCc4ccc(C(F)(F)F)s4)cc3=O)ccc2nn1C
pIC50 [1]: 6.77
pIC50 [2]: 7.05

Cc1c2cc(-n3ccc(OCc4nc(C(F)(F)F)cs4)cc3=O)ccc2nn1C
pIC50 [1]: 6.89
pIC50 [2]: 7.12
